Source: PubChem (Broad Institute)
Hits are enriched below; roughly 3.1% of the tested compounds scored in any of these assays.
CSC inhib: blocks cancer stem cells. cancer stem cell-like cells viability, luminescence. inhibition, % at 7.5 µM. actives 1.1% (n = 300,000); in the data active = inhibition above about 75%; tested in HMLE shEcad cells
HIF activator: HIF pathway transcriptional activation | U2OS HRE-luciferase reporter, luminescence; normalized: DMSO 0%, desferrioxamine 100% | activation, % at 7.5 µM (by protocol) | actives 0.32% (n = 300,000);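 active = mean activation of at least 10% of the iron chelator positive control signal, with at least half of replicates also reaching 10%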
T cruzi repl: blocks replication of Trypanosoma cruzi | AID 1885 | actives 1.4% (n = 300,000) | inhibition, % (concentration not given with the values) | T. cruzi beta-gal in NIH3T3, luminescence, 90 h;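 active = mean inhibition across valid replicates above about 55%, limit read from the data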;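 also: signal also drops with host cell toxicity which is not excluded here; 0% = plate median of DMSO wells and 100% = zero luminescence signal; higher percent means less beta-gal luminescence so fewer parasites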
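System: Mouse NIH/3T3 fibroblasts infected with β-gal-expressing T. cruzi Tulahuen C4 | Quantity: NIH/3T3 cells, 5,000 per well | Reagent: 5000 reporter trypomastigotes per well | Dosing: Compound pinned at 50 nL/well, DMSO | Schedule: 3 h host attachment, then at least 90 h co-culture | Detection: GalScreen luminescence, 60 min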
Calb FLC: C. albicans growth modulation with fluconazole. C. albicans CaCi-2 (fluconazole-resistant clinical isolate) + fluconazole, Alamar Blue growth, 48 h. growth inhibition, % (concentration not given with the values). actives 0.57% (n = 300,000);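 active = growth inhibition above about 58% in most replicates, limit read from the data, passing the limit was not always enough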;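 also: all wells also contain fluconazole at 8 µg/ml as a sub-toxic cotreatment; 0% = median of DMSO wells and 100% = median of geldanamycin control wells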
PolyA inhibitor: inhibitors of polyadenylation in S. cerevisiae | actives 0.02% (n = 300,000) | activity score, % at 12 µM | S. cerevisiae SKY197-pL101 polyadenylation reporter, beta-gal luminescence; efflux-impaired pdr1/pdr3 knockout yeast; score 100 = 6 SD above DMSO | AID 1875;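 active = lowest replicate activity score at least 50, where 100 means six control SD above control mean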;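 also: yeast exposed to compound for 9 h at 30 °C; higher score means more reporter readthrough which indicates perturbed polyadenylation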
Beta apoptosis: beta cell apoptosis inhibition; INS-1E cytokine-induced death, ATP luminescence, 48 h; percent of positive-control rescue, neutral wells zero; protection from apoptosis, % (no concentration beside the values); actives 0.8% (n = 300,000); AID 435005;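 active = Every replicate reaches about 75%, or at least half do and their mean reaches it too, limit read from the data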;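 also: 0% = cytokine-treated negative control wells and 100% = positive control rescue; higher means more ATP so stronger rescue from cytokine killing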
* = called active by the depositor; ? = inconclusive; . = no result shown.

SMILES	CSC inhib	HIF activator	T cruzi repl	Calb FLC	PolyA inhibitor	Beta apoptosis
C=C(C)Cn1c(SCC(=O)N/N=C/c2c(O)ccc3ccccc23)nc2ccccc2c1=O	103.3*	0.0	27.1	1.7	-25.4	46.5
Cc1ccc(-c2csc(NC(=O)c3ccccc3F)c2C(=O)O)cc1	12.8	-19.0	-26.1	0.9	16.5	5.6
O=C1C(Cc2ccc(O)cc2)NC(=S)N1C1CCCCC1 (stereo unspecified)	11.9	0.6	12.2	7.3	5.1	-8.0
CCCCOC(=O)C[N+](C)(C)CCOC1CC2CCC1(C)C2(C)C (stereo unspecified)	4.4	-0.1	50.4	?	-1.7	8.9
Cc1cc(C)nc(NC(=NCCc2c[nH]c3ccccc23)NC(=O)Nc2ccccc2)n1	42.1	-0.1	49.1	0.7	3.5	7.6
Cc1ccc(SCCC(=O)N/N=C/c2ccccc2O)cc1	22.1	-0.1	16.9	92.2*	-9.1	42.5
COC(=O)C[C@](O)(CCCC(C)(C)O)C(=O)O[C@@H]1C(OC)=C[C@]23CCCN2CCc2cc4c(cc2[C@H]13)OCO4	98.3*	-2.5	41.5	.	-5.5	77.9*
N/C(=N\N=C/c1ccc(F)cc1)N/N=C\c1ccc(F)cc1	77.3*	1.7	14.7	-7.3	-21.3	7.8
O=C(/C(=C/O)N=Nc1ccc(Cl)cc1)c1ccncc1	77.1*	1.0	8.7	-24.0	13.4	15.4
O=C(Oc1ccc(Cl)c2cccnc12)c1cccnc1	72.0	-1.6	-1.5	-15.4	-35.8	.
CCC1C(c2ccccc2)N(C)C(c2ccccc2)CC1(O)c1ccccc1 (stereo unspecified)	35.7	-0.4	59.5*	0.7	-3.1	-0.8
COc1cc(/C=c2\sc3n(c2=O)C(c2ccccc2)C(c2ccccc2)=NN=3)ccc1O (stereo unspecified)	103.3*	.	.	.	.	13.8
COc1ccc(C2NCCc3c2[nH]c2ccccc32)cc1CN1CCc2cc(OC)c(OC)cc2C1C (stereo unspecified)	.	2.4	61.2*	-9.3	-0.5	.
Cc1ccccc1NC(=O)CSCc1nc(N)nc(Nc2ccccc2C)n1	.	0.5	4.1	-10.9	1.4	2.2
O=C(/C=C/c1cccc(Cl)c1)Nn1c(-c2cccs2)nc2ccccc2c1=O	20.7	-0.2	23.5	26.1	-15.7	3.3
O=C(N/N=C/c1sc2ccccc2c1O)c1cccc2ccccc12	97.4*	12.0*	26.6	87.7*	-12.5	97.1*
CCOC(=O)c1ccc(NC(=S)N(Cc2cccnc2)Cc2ccco2)cc1	.	-0.4	55.4*	1.3	9.4	-4.5
CCOC(=O)c1c(CN(C)C)n(-c2ccccc2)c2cc(Br)c(OC)cc12	.	-8.8	36.3	16.5	-22.9	.
CCN(CC(=O)NCc1cccs1)C(=O)c1cccc(Cl)c1	-16.7	.	.	.	.	-3.3
Cc1ccc2c(COC(=O)C3CSC4(C)CCC(=O)N34)cc(=O)oc2c1C (stereo unspecified)	-5.4	.	.	.	.	5.4
CCCCCN=C(N)N/N=C/c1c[nH]c2ccc(OC)cc12	119.2*	-3.9	35.5	.	-6.3	55.9
BrC(=C\c1ccccc1)/C=N/Nc1ccc2nncn2n1	-4.0	0.4	-17.5	-4.0	-1.3	0.1
Cc1ccc(C(C)C)c(OCC(=O)NNC(=O)Cn2[nH]c(=O)c3ccccc3c2=O)c1	.	.	.	.	.	-2.2
COC(=O)c1ccc(CN(C)S(=O)(=O)c2cccs2)cc1	-16.1	-1.9	-10.5	-7.7	5.1	-1.4
Cc1ccc(CNC(=O)CCC2CCCN(Cc3ccc4cccc(F)c4n3)C2)o1 (stereo unspecified)	11.4	0.4	61.1*	3.3	6.2	-8.3
SMILES	CSC inhib	HIF activator	T cruzi repl	Calb FLC	PolyA inhibitor	Beta apoptosis
COCc1cc(S(=O)c2ccc(Cl)cc2)nc(C)n1 (stereo unspecified)	.	1.6	61.3*	-32.4	-2.4	.
C=C(C)[C@@H](O)COc1c2ccoc2cc2oc(=O)ccc12	-18.6	.	.	.	.	4.6
O=C(N=Nc1c(O)n(Cc2ccccc2)c2ccccc12)c1ccc(O)cc1	33.8	8.6	17.6	12.1	-8.1	8.4
COc1cccc(/C=N/Nc2nc3ccccc3[nH]2)c1O	67.5	11.0*	47.6	66.6	-6.8	94.0*
COc1cc(/C=C/C(=O)c2ccc(NS(=O)(=O)c3ccc(C)cc3)cc2)cc(OC)c1O	80.0*	-0.5	-19.3	0.8	10.6	-18.6
Cc1ccc(C(=O)NCCCN2CCOCC2)c(Cl)c1	-15.2	2.2	0.7	3.2	-2.2	-3.6
CC(=O)Nc1ccc(S(=O)(=O)N(C)C2CCN(C)CC2)cc1	-10.2	-3.4	10.2	3.1	-8.3	-1.6
COc1cc(CNCCNC(=O)c2nonc2N)ccc1OCc1ccc(Cl)cc1	25.7	1.5	17.1	-28.5	-10.2	18.0
Cc1ccc(-n2ncc(C(=O)Nc3cc(Cl)cc(Cl)c3)c2C2CCNCC2)cc1C	.	-0.5	54.9*	19.0	-2.2	.
C[C@H]1CN([C@@H](C)CO)C(=O)Cc2cc(NC(=O)CCC(F)(F)F)ccc2O[C@H]1CN(C)Cc1ccc(-c2ccccc2)cc1	122.7*	.	.	.	.	14.3
O=C(C1=COCCO1)N1CCN(c2nc3ccc([N+](=O)[O-])cc3s2)CC1	-8.2	-0.4	-0.3	26.8	9.5	-2.5
Clc1cccc(/C(Cc2nc3ccccc3[nH]2)=N\Nc2ccccc2)c1	54.2	0.3	4.5	14.4	4.8	13.2
CCOc1ccc(OCCC(=O)N(CCC2=CCCCC2)c2c(N)n(Cc3ccccc3)c(=O)[nH]c2=O)cc1	-2.4	0.0	11.2	3.8	0.8	10.6
CN1CCN(/N=C/c2ccc(N(C)c3ccccc3)cc2)CC1	46.0	1.5	44.8	9.3	-2.8	-3.0
COc1ccc(CN(C)CC(=O)Nc2ccc(SC(F)F)cc2)cc1OC	7.1	57.4*	13.4	33.0	-2.1	4.9
Cc1ccc(-c2c3c(nc4sc(C(N)=O)c(N)c24)CCC3)cc1	-8.3	2.6	17.5	-4.8	-9.4	-41.6
Cc1ccc(C2=CSC3=NNC4(CCCCC4)NN23)cc1	11.4	4.3	18.1	111.1*	-6.1	-0.1
O=C(NCc1ccon1)C1CCC(=O)N(CCc2ccc(Cl)cc2)C1 (stereo unspecified)	-1.1	-0.4	-5.8	5.3	-10.6	-8.3
Cc1nn(C)cc1S(=O)(=O)Nc1cccc(Cl)c1	-8.2	-0.1	2.4	-5.9	2.1	-1.1
S=C(Nc1ccc(Cl)cc1)c1nc2ccccc2s1	8.7	3.8	14.9	8.8	-13.3	.
